# Laboratory results reported in ChEMBL document CHEMBL3045743, “Synthesis and herbicidal activity of isoindoline-1,3-dione substituted benzoxazinone derivatives containing a carboxylic ester group” (J Agric Food Chem, 2009).
# Columns and labels:
# Arachis hypogaea [1] = experiment: Phytotoxicity against Arachis hypogaea (peanut) assessed as growth inhibition at 75 g.a.i/ha pre-emergent application measured after 15 days by greenhouse crop selectivity assay; assay type: organism-based; conditions: in vivo, other, 360 h
# How it was run: (§1)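 Pre-emergence greenhouse crop selectivity test on pot-grown plants in clay soil (pH 6.5, 1.7% organic matter, 37.5% clay, CEC 12.9 cmol/kg). Stock solutions were diluted with water and applied at 300, 150, 75 or 37.5 g a.i./ha, in triplicate. After 15 days, phytotoxicity was scored visually against untreated controls as % crop growth inhibition, averaged over the triplicates.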
# [2] = tested on: Brassica rapa subsp. oleifera; experiment: Phytotoxicity against Brassica rapa subsp. oleifera assessed as growth inhibition at 300 g.a.i/ha pre-emergent application measured after 15 days by greenhouse crop selectivity assay; assay type: functional; conditions: pre-emergence, 360 h, read-out: GI
# How it was run: (§2)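 Pot-grown crop in greenhouse clay soil (pH 6.5, 1.7% organic matter, 37.5% clay, CEC 12.9 cmol/kg). Stock diluted with water and applied pre-emergence at 300, 150, 75 or 37.5 g a.i./ha. Cultivated 15 days, then phytotoxicity scored visually as % growth inhibition versus untreated controls. Triplicate treatments, averaged.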
# Zea mays [3] = experiment: Phytotoxicity against Zea mays (maize) assessed as growth inhibition at 7.5 to 60 g.a.i/ha post-emergent application measured after 15 days by greenhouse crop selectivity assay; assay type: organism-based; conditions: in vivo, other, 360 h
# How it was run: (§3)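 Postemergence crop selectivity test on pot-grown plants in a greenhouse, in clay soil (pH 6.5, 1.7% organic matter, CEC 12.9 cmol/kg). Stock was diluted with water and sprayed at 60, 30, 15 or 7.5 g a.i./ha, in triplicate. Growth inhibition was rated visually against untreated controls after 15 days and given as the triplicate mean percentage.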
# Chenopodium album [4] = experiment: Pre-emergence herbicidal activity against Chenopodium album assessed as growth inhibition at 37.5 g.a.i./ha applied 24 hr after seeds were sown measured after 15 days; assay type: functional; conditions: read-out: GI
# How it was run: (§4)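 Weeds sown 5 mm deep in pots of greenhouse clay soil (pH 6.5, 37.5% clay, CEC 12.9 cmol/kg) and grown at 22-25 °C. Water-diluted formulation was applied pre-emergence 24 h after sowing. Untreated and DMF solvent controls were included. Growth inhibition was visually rated in % against untreated controls after 15 days, as the mean of triplicates.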
# Digitaria sanguinalis [5] = experiment: Pre-emergence herbicidal activity against Digitaria sanguinalis (hairy crabgrass) assessed as growth inhibition at 37.5 g.a.i./ha applied 24 hr after seeds were sown measured after 15 days; assay type: functional; conditions: read-out: GI; how it was run: as §4
# Digitaria sanguinalis [6] = experiment: Post-emergence herbicidal activity against Digitaria sanguinalis (hairy crabgrass) assessed as growth inhibition at 37.5 g.a.i./ha applied at one-leaf stage measured after 15 days; assay type: functional; conditions: 360 h, read-out: GI
# How it was run: (§5)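 Pot-grown weeds sown 5 mm deep in greenhouse clay soil (pH 6.5, 1.7% organic matter, CEC 12.9 cmol/kg) at 22-25 °C. Stock diluted with water and sprayed post-emergence: dicots at 2-leaf stage, monocots at 1-leaf stage. Untreated and DMF solvent controls were included. % growth inhibition was scored visually versus untreated controls after 15 days. Triplicates averaged.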
# Amaranthus = experiment: Post-emergence herbicidal activity against Amaranthus ascendens assessed as growth inhibition at 75 g.a.i./ha applied at two-leaf stage measured after 15 days; assay type: functional; conditions: 360 h, read-out: GI; how it was run: as §5
# [7] = Phytotoxicity against Triticum aestivum (wheat) assessed as growth inhibition at 150 g.a.i/ha pre-emergent application measured after 15 days by greenhouse crop selectivity assay; assay type: organism-based; conditions: in vivo, 150 g.a.i/ha, read-out: GI; how it was run: as §1
# Echinochloa crus-galli [8] = experiment: Post-emergence herbicidal activity against Echinochloa crus-galli (barnyard grass) assessed as growth inhibition at 75 g.a.i./ha applied at one-leaf stage measured after 15 days; assay type: functional; conditions: 360 h, read-out: GI; how it was run: as §5
# Chenopodium album [9] = experiment: Post-emergence herbicidal activity against Chenopodium album assessed as growth inhibition at 37.5 g.a.i./ha applied at two-leaf stage measured after 15 days; assay type: functional; conditions: 360 h, read-out: GI; how it was run: as §5
# Digitaria sanguinalis [10] = experiment: Post-emergence herbicidal activity against Digitaria sanguinalis (hairy crabgrass) assessed as growth inhibition at 75 g.a.i./ha applied at one-leaf stage measured after 15 days; assay type: functional; conditions: 360 h, read-out: GI; how it was run: as §5
# Abutilon theophrasti [11] = experiment: Post-emergence herbicidal activity against Abutilon theophrasti (velvetleaf) assessed as growth inhibition at 15 g.a.i./ha applied at two-leaf stage measured after 15 days; assay type: functional; conditions: 360 h, read-out: GI; how it was run: as §5
# Chenopodium album [12] = experiment: Pre-emergence herbicidal activity against Chenopodium album assessed as growth inhibition at 15 g.a.i./ha applied 24 hr after seeds were sown measured after 15 days; assay type: functional; conditions: read-out: GI; how it was run: as §4
# [13] = Phytotoxicity against Triticum aestivum (wheat) assessed as growth inhibition at 300 g.a.i/ha pre-emergent application measured after 15 days by greenhouse crop selectivity assay; assay type: organism-based; conditions: in vivo, read-out: GI; how it was run: as §1
# Abutilon theophrasti [14] = experiment: Post-emergence herbicidal activity against Abutilon theophrasti (velvetleaf) assessed as growth inhibition at 7.5 g.a.i./ha applied at two-leaf stage measured after 15 days; assay type: functional; conditions: 360 h, read-out: GI; how it was run: as §5
# Oryza sativa = experiment: Phytotoxicity against Oryza sativa (rice) assessed as growth inhibition at 7.5 to 60 g.a.i/ha post-emergent application measured after 15 days by greenhouse crop selectivity assay; assay type: organism-based, L.; conditions: in vivo, other, 360 h; how it was run: as §3
# [15] = tested on: Brassica rapa subsp. oleifera; experiment: Phytotoxicity against Brassica rapa subsp. oleifera assessed as growth inhibition at 75 g.a.i/ha pre-emergent application measured after 15 days by greenhouse crop selectivity assay; assay type: functional; conditions: pre-emergence, 360 h, read-out: GI; how it was run: as §2
# Echinochloa crus-galli [16] = experiment: Pre-emergence herbicidal activity against Echinochloa crus-galli (barnyard grass) assessed as growth inhibition at 75 g.a.i./ha applied 24 hr after seeds were sown measured after 15 days; assay type: functional; conditions: read-out: GI; how it was run: as §4
# Echinochloa crus-galli [17] = experiment: Post-emergence herbicidal activity against Echinochloa crus-galli (barnyard grass) assessed as growth inhibition at 7.5 g.a.i./ha applied at one-leaf stage measured after 15 days; assay type: functional; conditions: 360 h, read-out: GI; how it was run: as §5
# Setaria viridis [18] = experiment: Post-emergence herbicidal activity against Setaria viridis (green foxtail) assessed as growth inhibition at 75 g.a.i./ha applied at one-leaf stage measured after 15 days; assay type: functional; conditions: 360 h, read-out: GI; how it was run: as §5
# Digitaria sanguinalis [19] = experiment: Pre-emergence herbicidal activity against Digitaria sanguinalis (hairy crabgrass) assessed as growth inhibition at 7.5 g.a.i./ha applied 24 hr after seeds were sown measured after 15 days; assay type: functional; conditions: read-out: GI; how it was run: as §4
# Setaria viridis [20] = experiment: Post-emergence herbicidal activity against Setaria viridis (green foxtail) assessed as growth inhibition at 7.5 g.a.i./ha applied at one-leaf stage measured after 15 days; assay type: functional; conditions: 360 h, read-out: GI; how it was run: as §5
# Arachis hypogaea [21] = experiment: Phytotoxicity against Arachis hypogaea (peanut) assessed as growth inhibition at 300 g.a.i/ha pre-emergent application measured after 15 days by greenhouse crop selectivity assay; assay type: organism-based; conditions: in vivo, other, 360 h; how it was run: as §1
# Abutilon theophrasti [22] = experiment: Pre-emergence herbicidal activity against Abutilon theophrasti (velvetleaf) assessed as growth inhibition at 15 g.a.i./ha applied 24 hr after seeds were sown measured after 15 days; assay type: functional; conditions: read-out: GI; how it was run: as §4
# Arachis hypogaea [23] = experiment: Phytotoxicity against Arachis hypogaea (peanut) assessed as growth inhibition at 37.5 g.a.i/ha pre-emergent application measured after 15 days by greenhouse crop selectivity assay; assay type: organism-based; conditions: in vivo, other, 360 h; how it was run: as §1
# Abutilon theophrasti [24] = experiment: Post-emergence herbicidal activity against Abutilon theophrasti (velvetleaf) assessed as growth inhibition at 75 g.a.i./ha applied at two-leaf stage measured after 15 days; assay type: functional; conditions: 360 h, read-out: GI; how it was run: as §5
# Digitaria sanguinalis [25] = experiment: Pre-emergence herbicidal activity against Digitaria sanguinalis (hairy crabgrass) assessed as growth inhibition at 75 g.a.i./ha applied 24 hr after seeds were sown measured after 15 days; assay type: functional; conditions: read-out: GI; how it was run: as §4
# Zea mays [26] = experiment: Phytotoxicity against Zea mays (maize) assessed as growth inhibition at 150 g.a.i/ha pre-emergent application measured after 15 days by greenhouse crop selectivity assay; assay type: organism-based; conditions: in vivo, other, 360 h; how it was run: as §1
Compound,growth inhibition (GI) (Arachis hypogaea [1]),inhibition of growth at 300 g/ha [2] [%],Activity (Zea mays [3]),inhibition of growth at 37.5 g/ha (Chenopodium album [4]) [%],inhibition of growth at 37.5 g/ha (Digitaria sanguinalis [5]) [%],inhibition of growth at 37.5 g/ha (Digitaria sanguinalis [6]) [%],inhibition of growth at 75 g/ha (Amaranthus) [%],inhibition of growth at 75 g/ha (Echinochloa crus-galli [8]) [%],inhibition of growth at 37.5 g/ha (Chenopodium album [9]) [%],inhibition of growth at 75 g/ha (Digitaria sanguinalis [10]) [%],inhibition of growth at 15 g/ha (Abutilon theophrasti [11]) [%],inhibition of growth at 15 g/ha (Chenopodium album [12]) [%],inhibition at 360 h [13] [%],inhibition of growth at 7.5 g/ha (Abutilon theophrasti [14]) [%],Activity (Oryza sativa),inhibition of growth at 75 g/ha [15] [%],inhibition of growth at 75 g/ha (Echinochloa crus-galli [16]) [%],inhibition of growth at 7.5 g/ha (Echinochloa crus-galli [17]) [%],inhibition of growth at 75 g/ha (Setaria viridis [18]) [%],inhibition of growth at 7.5 g/ha (Digitaria sanguinalis [19]) [%],further results
C#CCN1C(=O)COc2cc(F)c(N3C(=O)C4=C(CCCC4)C3=O)cc21 [FLUMIOXAZIN],Not Active,> 10,Toxic,100,80,95,> 80,> 80,100,> 80,100,100,> 10,100,Toxic,> 10,> 80,50,> 80,0,inhibition at 360 h [7]: > 10%; inhibition of growth at 7.5 g/ha (Setaria viridis [20]): 80%; growth inhibition (GI) (Arachis hypogaea [21]): Not Active; inhibition of growth at 15 g/ha (Abutilon theophrasti [22]): 80%; growth inhibition (GI) (Arachis hypogaea [23]): Not Active; inhibition of growth at 75 g/ha (Abutilon theophrasti [24]): > 80%; inhibition of growth at 75 g/ha (Digitaria sanguinalis [25]): > 80%
COC(=O)C(C)N1C(=O)C(C)Oc2cc(F)c(N3C(=O)C4=C(CCCC4)C3=O)cc21 (stereo not given),Not Active,> 10,Toxic,100,50,60,> 80,> 80,100,> 80,100,100,> 10,100,Toxic,> 10,> 80,10,> 80,0,inhibition at 360 h [7]: > 10%; inhibition of growth at 7.5 g/ha (Setaria viridis [20]): 10%; growth inhibition (GI) (Arachis hypogaea [21]): Not Active; growth inhibition (GI) (Zea mays [26]): Not Active; inhibition of growth at 15 g/ha (Abutilon theophrasti [22]): 60%; growth inhibition (GI) (Arachis hypogaea [23]): Not Active; inhibition of growth at 75 g/ha (Abutilon theophrasti [24]): > 80%; inhibition of growth at 75 g/ha (Digitaria sanguinalis [25]): > 80%
CCOC(=O)C(CC)N1C(=O)C(C)Oc2cc(F)c(N3C(=O)C4=C(CCCC4)C3=O)cc21 (stereo not given),Not Active,> 10,Toxic,100,0,70,> 80,> 80,100,> 80,100,100,> 10,100,Toxic,> 10,> 80,0,> 80,0,inhibition of growth at 7.5 g/ha (Setaria viridis [20]): 20%; growth inhibition (GI) (Arachis hypogaea [21]): Not Active; growth inhibition (GI) (Zea mays [26]): Not Active; inhibition of growth at 15 g/ha (Abutilon theophrasti [22]): 40%; growth inhibition (GI) (Arachis hypogaea [23]): Not Active; inhibition of growth at 75 g/ha (Abutilon theophrasti [24]): > 80%; inhibition of growth at 75 g/ha (Digitaria sanguinalis [25]): > 80%
CCOC(=O)C(C)N1C(=O)C(C)Oc2cc(F)c(N3C(=O)C4=C(CCCC4)C3=O)cc21 (stereo not given),Not Active,> 10,Toxic,100,80,50,> 80,> 80,100,> 80,100,100,> 10,100,Toxic,> 10,> 80,10,> 80,0,inhibition at 360 h [7]: > 10%; inhibition of growth at 7.5 g/ha (Setaria viridis [20]): 20%; growth inhibition (GI) (Arachis hypogaea [21]): Not Active; growth inhibition (GI) (Zea mays [26]): Not Active; inhibition of growth at 15 g/ha (Abutilon theophrasti [22]): 0%; growth inhibition (GI) (Arachis hypogaea [23]): Not Active; inhibition of growth at 75 g/ha (Abutilon theophrasti [24]): > 80%; inhibition of growth at 75 g/ha (Digitaria sanguinalis [25]): > 80%
